Measured values from ChEMBL document CHEMBL1157664, “Aminopyridinecarboxamide-based inhibitors: Structure-activity relationship” (Bioorg Med Chem, 2010).
Active and inactive are the calls of the source. The calls are words filed in the database; no cut-off is given here.

Legend:
[1] = Antiinflammatory activity in human synovial fibroblasts assessed as inhibition of IL-1-beta-stimulated IL8 production treated 1 hr before IL1-beta challenge measured after 18 hrs by ELISA; format: functional
Outline: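 Rheumatoid arthritis patient synovial fibroblasts seeded at 1.5 × 10^4 cells/well in DMEM + 15% FBS and left to attach overnight. Medium then changed to DMEM + 1% FBS. Cells pretreated 1 h with increasing compound concentrations (0.2% Me2SO final), then stimulated 18 h with 1 ng/mL IL-1β. Secreted IL-8 measured by ELISA against standard curves (4-parameter logistic). Cytotoxicity checked by Alamar Blue.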

[2] = target: T1, Inhibitor of nuclear factor kappa-B kinase subunit epsilon (Homo sapiens) (UniProt Q14164); assay: Inhibition of IKKI
T1 sequence (whole entry): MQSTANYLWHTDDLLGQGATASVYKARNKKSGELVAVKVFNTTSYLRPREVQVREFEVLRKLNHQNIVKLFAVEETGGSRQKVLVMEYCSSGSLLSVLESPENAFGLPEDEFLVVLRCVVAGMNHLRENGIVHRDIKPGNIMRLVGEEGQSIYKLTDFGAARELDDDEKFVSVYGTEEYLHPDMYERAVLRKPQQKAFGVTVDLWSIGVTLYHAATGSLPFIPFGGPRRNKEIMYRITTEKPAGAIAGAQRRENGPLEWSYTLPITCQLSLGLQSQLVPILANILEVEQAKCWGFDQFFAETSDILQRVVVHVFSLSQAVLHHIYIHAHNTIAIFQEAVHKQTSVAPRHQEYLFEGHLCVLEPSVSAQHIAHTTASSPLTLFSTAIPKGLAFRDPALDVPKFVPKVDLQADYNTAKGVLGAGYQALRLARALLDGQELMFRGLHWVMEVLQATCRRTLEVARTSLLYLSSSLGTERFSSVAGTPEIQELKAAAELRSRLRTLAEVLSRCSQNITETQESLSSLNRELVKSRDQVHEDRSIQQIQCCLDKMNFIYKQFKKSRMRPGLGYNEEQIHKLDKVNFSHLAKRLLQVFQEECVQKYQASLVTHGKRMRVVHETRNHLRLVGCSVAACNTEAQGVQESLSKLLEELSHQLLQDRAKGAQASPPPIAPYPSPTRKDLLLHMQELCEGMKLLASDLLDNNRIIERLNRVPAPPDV

[3] = target: T2, Serine/threonine-protein kinase TBK1 (Homo sapiens) (UniProt Q9UHD2); assay: Inhibition of TBK1
T2 sequence (whole entry): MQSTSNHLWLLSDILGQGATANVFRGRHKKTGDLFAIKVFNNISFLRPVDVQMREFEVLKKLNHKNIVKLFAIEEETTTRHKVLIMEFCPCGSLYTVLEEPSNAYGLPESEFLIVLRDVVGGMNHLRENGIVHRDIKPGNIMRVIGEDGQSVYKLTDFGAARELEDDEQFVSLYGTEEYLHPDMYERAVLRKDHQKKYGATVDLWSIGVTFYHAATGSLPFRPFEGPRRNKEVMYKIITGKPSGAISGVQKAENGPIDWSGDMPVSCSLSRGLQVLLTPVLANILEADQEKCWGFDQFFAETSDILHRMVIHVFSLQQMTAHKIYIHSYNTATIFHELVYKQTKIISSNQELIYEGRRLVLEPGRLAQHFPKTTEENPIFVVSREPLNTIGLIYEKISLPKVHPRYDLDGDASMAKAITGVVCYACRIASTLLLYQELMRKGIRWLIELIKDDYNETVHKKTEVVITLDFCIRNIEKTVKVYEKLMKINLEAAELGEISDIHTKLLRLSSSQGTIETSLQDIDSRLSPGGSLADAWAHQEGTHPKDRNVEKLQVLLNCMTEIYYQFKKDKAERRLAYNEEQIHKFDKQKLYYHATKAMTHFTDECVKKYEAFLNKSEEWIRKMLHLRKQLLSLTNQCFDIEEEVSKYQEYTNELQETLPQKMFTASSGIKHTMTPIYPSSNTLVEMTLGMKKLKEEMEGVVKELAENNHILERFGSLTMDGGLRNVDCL

[4] = target: T3, Inhibitor of nuclear factor kappa-B kinase subunit beta (Homo sapiens, UniProt O14920); assay: Inhibition of human recombinant IKK2-mediated transfer of [gamma33P]ATP to biotinylated IkappaBalpha after 30 mins by scintillation counting
T3 sequence (O14920 whole entry): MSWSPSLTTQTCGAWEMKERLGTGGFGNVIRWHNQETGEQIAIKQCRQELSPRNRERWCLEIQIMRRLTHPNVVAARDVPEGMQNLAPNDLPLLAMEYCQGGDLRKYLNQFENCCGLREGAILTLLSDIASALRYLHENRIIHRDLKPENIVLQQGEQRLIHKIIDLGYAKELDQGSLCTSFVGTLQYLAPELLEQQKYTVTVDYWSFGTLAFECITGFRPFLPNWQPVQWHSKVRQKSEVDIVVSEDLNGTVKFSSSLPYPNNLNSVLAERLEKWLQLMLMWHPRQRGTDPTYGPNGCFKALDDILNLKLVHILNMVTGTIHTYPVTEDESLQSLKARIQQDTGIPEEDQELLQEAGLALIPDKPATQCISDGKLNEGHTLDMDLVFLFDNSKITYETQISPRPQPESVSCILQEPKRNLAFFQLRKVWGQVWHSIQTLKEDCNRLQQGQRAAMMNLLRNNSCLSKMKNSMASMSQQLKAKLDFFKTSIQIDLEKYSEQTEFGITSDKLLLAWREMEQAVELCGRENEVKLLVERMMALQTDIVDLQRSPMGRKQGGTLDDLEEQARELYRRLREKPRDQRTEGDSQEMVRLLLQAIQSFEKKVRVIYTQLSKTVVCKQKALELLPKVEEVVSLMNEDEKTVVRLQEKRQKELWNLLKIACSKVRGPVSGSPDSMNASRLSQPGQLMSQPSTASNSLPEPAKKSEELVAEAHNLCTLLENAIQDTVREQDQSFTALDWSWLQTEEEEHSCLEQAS
Outline: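 Recombinant human IKK-2 enzyme (46 nM/rxn, 200 ng/rxn). Substrate 5 µM biotinylated IκBα peptide (residues spanning Ser32/Ser36) with 1 µM ATP plus 0.1 µCi [γ-33P]ATP. Buffer 25 mM Hepes pH 7.6 with 1 mM DTT, 2 mM MgCl2, 2 mM MnCl2, 10 mM NaF. Incubated 30 min at 25 °C, stopped with AG1X8 resin in formate buffer pH 3. Supernatant ³³P read by scintillation counting.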

[5] = target: T4, Inhibitor of nuclear factor kappa-B kinase subunit alpha (Homo sapiens, UniProt O15111); assay: Inhibition of IKK1
T4 sequence (O15111 whole entry): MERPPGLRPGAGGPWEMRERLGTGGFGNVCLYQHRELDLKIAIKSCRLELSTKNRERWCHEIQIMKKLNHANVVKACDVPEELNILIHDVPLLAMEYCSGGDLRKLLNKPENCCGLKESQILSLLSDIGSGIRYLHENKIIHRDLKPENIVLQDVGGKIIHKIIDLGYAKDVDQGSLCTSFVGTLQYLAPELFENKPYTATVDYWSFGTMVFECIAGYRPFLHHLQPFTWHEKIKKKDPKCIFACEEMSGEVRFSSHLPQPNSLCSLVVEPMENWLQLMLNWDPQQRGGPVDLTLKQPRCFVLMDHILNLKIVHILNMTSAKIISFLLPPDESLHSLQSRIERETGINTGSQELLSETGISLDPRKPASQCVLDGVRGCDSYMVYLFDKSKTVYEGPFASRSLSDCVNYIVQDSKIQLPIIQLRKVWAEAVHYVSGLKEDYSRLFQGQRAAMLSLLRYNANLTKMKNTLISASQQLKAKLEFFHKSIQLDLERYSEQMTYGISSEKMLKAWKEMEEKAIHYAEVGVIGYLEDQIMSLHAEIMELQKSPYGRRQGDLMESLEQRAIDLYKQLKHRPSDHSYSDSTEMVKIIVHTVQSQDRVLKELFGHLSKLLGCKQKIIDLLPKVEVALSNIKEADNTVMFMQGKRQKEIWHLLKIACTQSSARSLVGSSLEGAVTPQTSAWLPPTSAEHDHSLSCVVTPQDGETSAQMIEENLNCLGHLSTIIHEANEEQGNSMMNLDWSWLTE

inhibition [2]: inactive | inhibition [3]: inactive | IC50 [4]: 0.025 µM | IC50 [5]: 14 µM
Compound: CN1CCN(c2cc(C(=O)Nc3ccc4c(c3)-c3c(c(C(N)=O)nn3-c3ccc(F)cc3)CC4)c(Cl)cn2)CC1
IC50 [1]: 0.94 µM
